Experimental data of several laboratories.
Protocols differ between the studies behind these lines. ≈ marks a conversion by molar mass, not a printed value.
Read-out: microbial growth

Structure (SMILES)	organism	technique	strain	time	setting	MIC [µg/mL]
COC(=O)c1cc(-c2ccc(OC)c(NC(=O)Nc3ccc(Cl)c(Cl)c3)c2)on1	Mycobacteroides chelonae	broth dilution	ATCC35752	48 h		> 64
O=c1c2ccccc2nc(Cc2ccccc2)n1-c1cccc(O)c1	Enterococcus faecium	broth dilution	NCTC7171			128 (≈ 390 µM)
OC(Cn1cncn1)(Cn1cncn1)c1ccc(F)cc1F	Candida albicans		28A			> 128
COC(=O)c1cc(-c2cccc(NC(=O)Nc3ccccc3C)c2)on1	Mycobacteroides chelonae	broth dilution	ATCC35752	48 h		> 64
O=c1c2ccccc2nc(CCc2ccccc2)n1-c1cccc(O)c1	Enterococcus faecium	broth dilution	NCTC7171			> 128
C=C(NC(=O)C(=C)NC(=O)c1csc(C2=N[C@@H]3c4csc(n4)[C@H]4NC(=O)c5csc(n5)[C@H]([C@](C)(O)[C@@H](C)O)NC(=O)[C@H]5CSC(=N5)/C(=C/C)NC(=O)[C@H]([C@@H](C)O)NC(=O)c5csc(n5)[C@]3(CC2)NC(=O)[C@H](C)NC(=O)C(=C)NC(=O)[C@H](C)NC(=O)[C@H]([C@@H](C)CC)N[C@@H]2C=Cc3c([C@H](C)O)cc(nc3[C@H]2O)C(=O)O[C@@H]4C)n1)C(N)=O	Enterococcus faecium					0.12 (≈ 0.0721 µM)
CCOC(=O)CON	Candida albicans		28A			32 (≈ 269 µM)
CCCCCCCCCC(=O)N[C@@H](Cc1c[nH]c2ccccc12)C(=O)N[C@H](CC(N)=O)C(=O)N[C@@H](CC(=O)O)C(=O)N[C@@H]1C(=O)NCC(=O)N[C@@H](CCCN)C(=O)N[C@@H](CC(=O)O)C(=O)N[C@H](C)C(=O)N[C@@H](CC(=O)O)C(=O)NCC(=O)N[C@H](CO)C(=O)N[C@@H]([C@H](C)CC(=O)O)C(=O)N[C@@H](CC(=O)c2ccccc2N)C(=O)O[C@@H]1C	Enterococcus faecium	broth dilution			drug-resistant strain	0.25 (≈ 0.154 µM)
COC(=O)c1cc(-c2cccc(NC(=O)Nc3ccccc3)c2)on1	Mycobacteroides chelonae	broth dilution	ATCC35752	48 h		> 64
O=c1c2cc(Br)ccc2nc(/C=C/c2ccc([N+](=O)[O-])cc2)n1-c1cccc(O)c1	Enterococcus faecium	broth dilution	NCTC7171			> 128
CCCCCC/C=C\CCCCCCCCCc1cc(O)cc(O)c1	Enterococcus faecium	broth dilution			drug-resistant strain	64 (≈ 185 µM)
COC(=O)c1cc(-c2cccc(NC(=O)Nc3ccc(Cl)c(Cl)c3)c2)on1	Mycobacteroides chelonae	broth dilution	ATCC35752	48 h		> 64
CN[C@H](CC(C)C)C(=O)N[C@H]1C(=O)N[C@@H](CC(N)=O)C(=O)N[C@H]2C(=O)N[C@H]3C(=O)N[C@H](C(=O)N[C@H](C(=O)O)c4cc(O)cc(O)c4-c4cc3ccc4O)[C@H](O)c3ccc(c(Cl)c3)Oc3cc2cc(c3O[C@@H]2O[C@H](CO)[C@@H](O)[C@H](O)[C@H]2O[C@H]2C[C@](C)(N)[C@H](O)[C@H](C)O2)Oc2ccc(cc2Cl)[C@H]1O	Enterococcus faecium		ATCCBAA2317 VRE		drug-resistant strain	250 (≈ 173 µM)
O=c1c2ccccc2nc(/C=C/c2ccc([N+](=O)[O-])cc2)n1-c1ccc(O)cc1	Enterococcus faecium	broth dilution	NCTC7171			64 (≈ 166 µM)
